This note sets out measurements from ChEMBL document CHEMBL1130160 (J Med Chem, 1997).

Where only a bound is given, the exact number is not on record here.

The first experiment relates to Rattus norvegicus. Nature of the experiment: Dose required to reduce serum cholesterol by 50% relative to OVX controls was determined (in vivo).
Settings: not given
It is filed as functional. The essentials: (§1)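 OVX Sprague–Dawley rats (75 days old), 5–6 per group, dosed once daily by oral gavage for 4 consecutive days, starting 14 days after ovariectomy. Vehicle was 20% β-hydroxycyclodextrin at 1 mL/kg, or 1.5% carboxymethylcellulose in some cases. Rats were fasted after the last dose and bled by cardiac puncture next morning.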
In the case of `C=Cc1ccc(-c2sc3cc(O)ccc3c2C(=O)c2ccc(OCCN3CCCCC3)cc2)cc1`, the median effective dose (ED50) came to 10 mg/kg.
The same measure, in the same setting: as for `COC(=O)c1ccc(-c2sc3cc(O)ccc3c2C(=O)c2ccc(OCCN3CCCCC3)cc2)cc1`, the figure is 3.8 mg/kg; as for `O=C(c1ccc(OCCN2CCCCC2)cc1)c1c(-c2cccs2)sc2cc(O)ccc12`, 11 mg/kg.
Molecule `O=C(c1ccc(OCCN2CCCCC2)cc1)c1c(C2CCCC2)sc2cc(O)ccc12` registered an ED50 of 1.2 mg/kg.
The molecule `Cl.O=C(c1ccc(OCCN2CCCCC2)cc1)c1c(-c2ccc(O)cc2)sc2cc(Cl)ccc12` came in with an ED50 greater than 10 mg/kg.
For `O=C(c1ccc(OCCN2CCCCC2)cc1)c1c(-c2ccsc2)sc2cc(O)ccc12`, the ED50 was greater than 10 mg/kg.
`O=C(c1ccc(OCCN2CCCCC2)cc1)c1c(-c2cccc3ccccc23)sc2cc(O)ccc12` returned an ED50 of 0.5 mg/kg.
Same read-out and setting: as for `O=C(c1ccc(OCCN2CCCCC2)cc1)c1c(-c2cc[n+]([O-])cc2)sc2cc(O)ccc12`, the figure is greater than 10 mg/kg; as for `Cl.O=C(c1ccc(OCCN2CCCCC2)cc1)c1c(-c2ccccc2)sc2ccccc12`, less than 0.1 mg/kg.

The next experiment has as its system Rattus norvegicus. As to the kind of experiment: Percent decrease in serum cholesterol relative to OVX control at 0.1 mg/kg in rat was determined (in vivo).
Settings: not given
It is filed as functional. A digest of the protocol:
as §1
As for `C=Cc1ccc(-c2sc3cc(O)ccc3c2C(=O)c2ccc(OCCN3CCCCC3)cc2)cc1`, the Decrease was -7%.
On to `COC(=O)c1ccc(-c2sc3cc(O)ccc3c2C(=O)c2ccc(OCCN3CCCCC3)cc2)cc1`, for which the Decrease was 23.8%.
With `Cl.O=C(c1ccc(OCCN2CCCCC2)cc1)c1c(-c2ccc(O)cc2)sc2cc(Cl)ccc12`, the Decrease is -5.1%.
Consider `Cl.O=C(c1ccc(OCCN2CCCCC2)cc1)c1c(-c2ccccc2)sc2ccccc12`, for which the Decrease is recorded as 59.4%.

The test system of the next experiment is Rattus norvegicus. As to the kind of experiment: Percent decrease in serum cholesterol relative to OVX control at 0.1 mg/kg in rats. It is filed as functional.
Settings: not given
A digest of the protocol: as §1
For the molecule `O=C(c1ccc(OCCN2CCCCC2)cc1)c1c(C2CCCC2)sc2cc(O)ccc12`, the Decrease was 18.4%.
For `O=C(c1ccc(OCCN2CCCCC2)cc1)c1c(-c2ccsc2)sc2cc(O)ccc12`, the Decrease is reported as 0.6%.
As to `O=C(c1ccc(OCCN2CCCCC2)cc1)c1c(-c2cccc3ccccc23)sc2cc(O)ccc12`, the Decrease was found to be 40.1%.
With `O=C(c1ccc(OCCN2CCCCC2)cc1)c1c(-c2cc[n+]([O-])cc2)sc2cc(O)ccc12`, the Decrease was -16.6%.

The subject of another experiment is Rattus norvegicus. As to the kind of experiment: Percent decrease in serum cholesterol relative to OVX control at 1 mg/kg in rat. It is filed as functional.
Settings: not given
The essentials: as §1
Consider `C=Cc1ccc(-c2sc3cc(O)ccc3c2C(=O)c2ccc(OCCN3CCCCC3)cc2)cc1`, for which the Decrease came out at 41.5%.
As for `COC(=O)c1ccc(-c2sc3cc(O)ccc3c2C(=O)c2ccc(OCCN3CCCCC3)cc2)cc1`, the Decrease was found to be 42.1%.
Consider `Cl.O=C(c1ccc(OCCN2CCCCC2)cc1)c1c(-c2ccc(O)cc2)sc2cc(Cl)ccc12`, for which the Decrease was -6.8%.
Consider `Cl.O=C(c1ccc(OCCN2CCCCC2)cc1)c1c(-c2ccccc2)sc2ccccc12`, for which the Decrease is 72.6%.

Another experiment relates to Rattus norvegicus. Nature of the experiment: Percent decrease in serum cholesterol relative to OVX control at 1.0 mg/kg in rats. It is filed as functional.
Settings: not given
A digest of the protocol:
as §1
As for `O=C(c1ccc(OCCN2CCCCC2)cc1)c1c(-c2cccs2)sc2cc(O)ccc12`, the Decrease was -0.9%.
In the case of `O=C(c1ccc(OCCN2CCCCC2)cc1)c1c(C2CCCC2)sc2cc(O)ccc12`, the Decrease was determined as 55.6%.
For the molecule `O=C(c1ccc(OCCN2CCCCC2)cc1)c1c(-c2cccc3ccccc23)sc2cc(O)ccc12`, the Decrease worked out at 53.9%.
On to `O=C(c1ccc(OCCN2CCCCC2)cc1)c1c(-c2cc[n+]([O-])cc2)sc2cc(O)ccc12`, for which the Decrease was determined as 1.8%.

The next experiment has as its system Rattus norvegicus. As to the kind of experiment: Percent decrease in serum cholesterol relative to OVX control at 10 mg/kg in rat was determined (in vivo). It is filed as functional.
Settings: not given
The essentials:
as §1
For `C=Cc1ccc(-c2sc3cc(O)ccc3c2C(=O)c2ccc(OCCN3CCCCC3)cc2)cc1`, the Decrease amounted to 49.7%.
Consider `COC(=O)c1ccc(-c2sc3cc(O)ccc3c2C(=O)c2ccc(OCCN3CCCCC3)cc2)cc1`, for which the Decrease came out at 56.1%.
On the same count and under the same terms, as for `O=C(c1ccc(OCCN2CCCCC2)cc1)c1c(C2CCCC2)sc2cc(O)ccc12`, the figure is 69.6%.
In the case of `Cl.O=C(c1ccc(OCCN2CCCCC2)cc1)c1c(-c2ccc(O)cc2)sc2cc(Cl)ccc12`, the Decrease stood at 37.6%.
Consider `O=C(c1ccc(OCCN2CCCCC2)cc1)c1c(-c2ccsc2)sc2cc(O)ccc12`, for which the Decrease came to 31.8%.
Turning to `O=C(c1ccc(OCCN2CCCCC2)cc1)c1c(-c2cccc3ccccc23)sc2cc(O)ccc12`, the Decrease is given as 67.8%.
Turning to `O=C(c1ccc(OCCN2CCCCC2)cc1)c1c(-c2cc[n+]([O-])cc2)sc2cc(O)ccc12`, the Decrease is given as 42.6%.
Consider `Cl.O=C(c1ccc(OCCN2CCCCC2)cc1)c1c(-c2ccccc2)sc2ccccc12`, for which the Decrease worked out at 45.6%.

A further experiment has as its system Rattus norvegicus. Nature of the experiment: Minimum effective dose at which significant increase in uterine eosinophil peroxidase (EPO) activity in rat was determined (in vivo). It is filed as functional. The settings on record: read-out: MED.
Consider `C=Cc1ccc(-c2sc3cc(O)ccc3c2C(=O)c2ccc(OCCN3CCCCC3)cc2)cc1`, for which the minimal effective dose was found to be 1 mg/kg.
As to `COC(=O)c1ccc(-c2sc3cc(O)ccc3c2C(=O)c2ccc(OCCN3CCCCC3)cc2)cc1`, the minimal effective dose was determined as 10 mg/kg.
Turning to `O=C(c1ccc(OCCN2CCCCC2)cc1)c1c(-c2cccs2)sc2cc(O)ccc12`, the minimal effective dose was greater than 10 mg/kg.
Same read-out and setting: to `O=C(c1ccc(OCCN2CCCCC2)cc1)c1c(C2CCCC2)sc2cc(O)ccc12` belongs greater than 10 mg/kg; to `Cl.O=C(c1ccc(OCCN2CCCCC2)cc1)c1c(-c2ccc(O)cc2)sc2cc(Cl)ccc12`, greater than 10 mg/kg.
Same read-out and setting: as for `O=C(c1ccc(OCCN2CCCCC2)cc1)c1c(-c2ccsc2)sc2cc(O)ccc12`, the figure is greater than 10 mg/kg; as for `O=C(c1ccc(OCCN2CCCCC2)cc1)c1c(-c2cccc3ccccc23)sc2cc(O)ccc12`, greater than 10 mg/kg.
On to `O=C(c1ccc(OCCN2CCCCC2)cc1)c1c(-c2cc[n+]([O-])cc2)sc2cc(O)ccc12`, for which the minimal effective dose was greater than 10 mg/kg.
With `Cl.O=C(c1ccc(OCCN2CCCCC2)cc1)c1c(-c2ccccc2)sc2ccccc12`, the minimal effective dose is greater than 10 mg/kg.

The subject of a further experiment is Rattus norvegicus. As to the kind of experiment: Minimum effective dose at which significant increase in uterine weight/body weight in rat was determined (in vivo). It is filed as functional. The settings on record: read-out: MED. A digest of the protocol:
(§2)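 In 75-day OVX Sprague–Dawley rats dosed orally for 4 days, beginning 2 weeks post-ovariectomy with 5–6 rats per group, whole uteri were weighed the morning after fasting. MED is the lowest dose giving a significant (p≤0.05) rise in uterine weight/body weight, expressed as % increase over OVX controls ±SE.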
On to `C=Cc1ccc(-c2sc3cc(O)ccc3c2C(=O)c2ccc(OCCN3CCCCC3)cc2)cc1`, for which the minimal effective dose is 0.1 mg/kg.
For the molecule `COC(=O)c1ccc(-c2sc3cc(O)ccc3c2C(=O)c2ccc(OCCN3CCCCC3)cc2)cc1`, the minimal effective dose was determined as 1 mg/kg.
Take `O=C(c1ccc(OCCN2CCCCC2)cc1)c1c(-c2cccs2)sc2cc(O)ccc12`: the minimal effective dose is 1 mg/kg.
With `O=C(c1ccc(OCCN2CCCCC2)cc1)c1c(C2CCCC2)sc2cc(O)ccc12`, the minimal effective dose is greater than 10 mg/kg.
Same read-out and setting: as for `Cl.O=C(c1ccc(OCCN2CCCCC2)cc1)c1c(-c2ccc(O)cc2)sc2cc(Cl)ccc12`, the figure is 10 mg/kg.
In the case of `O=C(c1ccc(OCCN2CCCCC2)cc1)c1c(-c2ccsc2)sc2cc(O)ccc12`, the minimal effective dose was determined as 10 mg/kg.
Consider `O=C(c1ccc(OCCN2CCCCC2)cc1)c1c(-c2cccc3ccccc23)sc2cc(O)ccc12`, for which the minimal effective dose was greater than 10 mg/kg.
For `O=C(c1ccc(OCCN2CCCCC2)cc1)c1c(-c2cc[n+]([O-])cc2)sc2cc(O)ccc12`, the minimal effective dose was greater than 10 mg/kg.
The same measure, in the same setting: as for `Cl.O=C(c1ccc(OCCN2CCCCC2)cc1)c1c(-c2ccccc2)sc2ccccc12`, the figure is 0.1 mg/kg.

The test system of the next experiment is Rattus norvegicus. Nature of the experiment: Eosinophil peroxidase activity expressed as Vmax was determined in rat (in vivo) Eosinophil peroxidase activity expressed as Vmax was determined in rat (in vivo). It is filed as functional. Also on record: unit not given here.
Settings: not given
`C=Cc1ccc(-c2sc3cc(O)ccc3c2C(=O)c2ccc(OCCN3CCCCC3)cc2)cc1` showed an Eosinophil peroxidase activity (Vmax) of 48.
Turning to `COC(=O)c1ccc(-c2sc3cc(O)ccc3c2C(=O)c2ccc(OCCN3CCCCC3)cc2)cc1`, the Eosinophil peroxidase activity (Vmax) was found to be 13.2.

For the next experiment, the system named is Rattus norvegicus. As to the kind of experiment: Minimum effective dose at which significant increase in uterine weight/body weight in rat was determined (in vivo); expressed as % increase relative to ovariectomized (OVX) controls. It is filed as functional.
Settings: not given
A digest of the protocol: as §2
Molecule `C=Cc1ccc(-c2sc3cc(O)ccc3c2C(=O)c2ccc(OCCN3CCCCC3)cc2)cc1` had an Increase of 26.9%.
`COC(=O)c1ccc(-c2sc3cc(O)ccc3c2C(=O)c2ccc(OCCN3CCCCC3)cc2)cc1` had an Increase of 37.2%.
In turn, `Cl.O=C(c1ccc(OCCN2CCCCC2)cc1)c1c(-c2ccc(O)cc2)sc2cc(Cl)ccc12` came in with an Increase of 49.6%.
Take `Cl.O=C(c1ccc(OCCN2CCCCC2)cc1)c1c(-c2ccccc2)sc2ccccc12`: the Increase was determined as 59.2%.

For the next experiment, the target named is Estrogen receptor (Homo sapiens, UniProt Q92731+P03372). The settings on record: mcf7.
On to `O=C(c1ccc(OCCN2CCCCC2)cc1)c1c(-c2cccs2)sc2cc(O)ccc12`, for which the IC50 turned out to be 20 nM.
The same measure, in the same setting: to `Cl.O=C(c1ccc(OCCN2CCCCC2)cc1)c1c(-c2ccc(O)cc2)sc2cc(Cl)ccc12` belongs 1000 nM; to `O=C(c1ccc(OCCN2CCCCC2)cc1)c1c(-c2ccsc2)sc2cc(O)ccc12`, 10 nM.
Consider `O=C(c1ccc(OCCN2CCCCC2)cc1)c1c(-c2cccc3ccccc23)sc2cc(O)ccc12`, for which the IC50 was determined as 0.8 nM.
Take `O=C(c1ccc(OCCN2CCCCC2)cc1)c1c(-c2cc[n+]([O-])cc2)sc2cc(O)ccc12`: the IC50 was 100 nM.
In turn, `Cl.O=C(c1ccc(OCCN2CCCCC2)cc1)c1c(-c2ccccc2)sc2ccccc12` gave an IC50 of 300 nM.
